In ChEMBL document CHEMBL4304784, “Discovery of new potent dual sigma receptor/GluN2b ligands with antioxidant property as neuroprotective agents” (Eur J Med Chem, 2019):
≈ marks a conversion by molar mass, not a printed value.

Test system: not listed separately
Assay: Cytotoxicity against human Hep3B cells assessed as cell viability at 50 uM incubated for 48 hrs by MTT assay relative to control
Type: cell-based, Hep 3B2
Conditions: read-out: Activity
Procedure, shortened: (§1)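 Cells kept in DMEM Glutamax with 10% FBS and antibiotic/antimycotic at 37 °C, 5% CO2. Plated at 2x10^3 cells/well 24 h before dosing. Compounds taken from DMSO and diluted in medium, final DMSO ≤1.0%. Exposure 48 h, then MTT added for 4 h at 37 °C. Read as A595 minus A655. Triplicates, at least three independent experiments, mean ± SEM.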

Compound	viability at 48 h, 50 µM
O=c1oc(-c2ccccc2)nn1CCCCN1CCC2(CC1)OCc1ccccc12	42%

Test system: not listed separately
Assay: Antioxidant activity assessed as H2O2 radical scavenging activity
Type: functional
Conditions: not given
Procedure, shortened: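 Compounds at 0.05, 0.1, 0.2 and 0.4 mg/mL in phosphate buffer pH 7.4. 0.353 mL of 4 mM H2O2 in phosphate buffer added to 2.0 mL of each solution, absorbance read at 239 nm. Percent inhibition calculated from absorbances relative to control. Triplicate, mean ± SEM.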

Compound	IC50
O=c1oc(-c2ccccc2)nn1CCCCN1CCC2(CC1)OCc1ccccc12	21.19 µg/mL (≈ 52.3 µM)

Test system: not listed separately
Assay: Cytotoxicity against human HeLa cells assessed as cell viability at 10 uM incubated for 48 hrs by MTT assay relative to control
Type: cell-based
Conditions: read-out: Activity
Procedure, shortened: as §1

Compound	viability at 48 h, 10 µM
O=c1oc(-c2ccccc2)nn1CCCCN1CCC2(CC1)OCc1ccccc12	99%

Test system: not listed separately
Assay: Cytotoxicity against human Hep3B cells assessed as cell viability at 10 uM incubated for 48 hrs by MTT assay relative to control
Type: cell-based, Hep 3B2
Conditions: read-out: Activity
Procedure, shortened: as §1

Compound	viability at 48 h, 10 µM
O=c1oc(-c2ccccc2)nn1CCCCN1CCC2(CC1)OCc1ccccc12	87%

Test system: not listed separately
Assay: Cytotoxicity against human SH-SY5Y cells assessed as cell viability at 25 uM incubated for 48 hrs by MTT assay (reference value: 100 +/- 12.00%)
Type: cell-based
Conditions: read-out: Activity
Procedure, shortened: as §1

Compound	viability at 48 h, 25 µM
O=c1oc(-c2ccccc2)nn1CCCCN1CCC2(CC1)OCc1ccccc12	96 to 104%

Test system: not listed separately
Assay: Cytotoxicity against human HeLa cells assessed as cell viability at 25 uM incubated for 48 hrs by MTT assay relative to control
Type: cell-based
Conditions: read-out: Activity
Procedure, shortened: as §1

Compound	viability at 48 h, 25 µM
O=c1oc(-c2ccccc2)nn1CCCCN1CCC2(CC1)OCc1ccccc12	80%

Test system: not listed separately
Assay: Cytotoxicity against human SH-SY5Y cells assessed as cell viability at 10 uM incubated for 48 hrs by MTT assay (reference value: 100 +/- 12.00%)
Type: cell-based
Conditions: read-out: Activity
Procedure, shortened: as §1

Compound	viability at 48 h, 10 µM
O=c1oc(-c2ccccc2)nn1CCCCN1CCC2(CC1)OCc1ccccc12	120%

Test system: not listed separately
Assay: Antioxidant activity assessed as ABTS radical scavenging activity incubated for 40 mins
Type: functional
Conditions: not given
Procedure, shortened: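 Test compound at 0.05, 0.1, 0.2 and 0.4 mg/mL (200 µL) added to 1.8 mL ethanolic ABTS 7mM. Incubated 40 min at room temperature, absorbance read at 735 nm against ABTS solution. Percent inhibition computed from absorbances and used to derive IC50. Triplicate, mean ± SEM; ascorbic acid as reference.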

Compound	IC50
O=c1oc(-c2ccccc2)nn1CCCCN1CCC2(CC1)OCc1ccccc12	17.96 µg/mL (≈ 44.3 µM)

Test system: not listed separately
Assay: Cytotoxicity against human SH-SY5Y cells assessed as cell viability at 100 uM incubated for 48 hrs by MTT assay (reference value: 100 +/- 12.00%)
Type: cell-based
Conditions: read-out: Activity
Procedure, shortened: as §1

Compound	viability at 48 h, 100 µM
O=c1oc(-c2ccccc2)nn1CCCCN1CCC2(CC1)OCc1ccccc12	1%

Target: Sigma non-opioid intracellular receptor 1 (Cavia porcellus, UniProt Q60492)
Sequence (Q60492 whole entry): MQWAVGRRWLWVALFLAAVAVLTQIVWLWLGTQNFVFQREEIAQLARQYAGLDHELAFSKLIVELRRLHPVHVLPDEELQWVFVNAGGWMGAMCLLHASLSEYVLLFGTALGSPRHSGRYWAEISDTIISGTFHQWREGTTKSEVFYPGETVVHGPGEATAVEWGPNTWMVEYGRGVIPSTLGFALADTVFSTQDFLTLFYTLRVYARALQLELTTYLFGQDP
Assay: Displacement of [3H]-(+)-pentazocine from sigma1 receptor in guinea pig brain cortex membranes incubated for 120 mins by solid scintillation counting method
Type: cell membranes
Conditions: not given
Procedure, shortened: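 Guinea pig brain cortex membranes (about 100 µg protein) with 2 nM [3H]-(+)-pentazocine in 50 mM TRIS pH 7.4 at 37 °C. Non-specific binding defined with 10 µM unlabeled (+)-pentazocine. Six concentrations, 10^-5 to 10^-10 M, in duplicate. 120 min with shaking, filtration, solid scintillator counting.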

Compound	Ki
O=c1oc(-c2ccccc2)nn1CCCCN1CCC2(CC1)OCc1ccccc12	0.019 µM

Test system: not listed separately
Assay: Cytotoxicity against human HeLa cells assessed as cell viability at 100 uM incubated for 48 hrs by MTT assay relative to control
Type: cell-based
Conditions: read-out: Activity
Procedure, shortened: as §1

Compound	viability at 48 h, 100 µM
O=c1oc(-c2ccccc2)nn1CCCCN1CCC2(CC1)OCc1ccccc12	5%

Test system: not listed separately
Assay: Cytotoxicity against human Hep3B cells assessed as decrease in cell viability incubated for 48 hrs by MTT assay
Type: cell-based, Hep 3B2
Conditions: read-out: LD50
Procedure, shortened: (§2)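 Cells kept in DMEM Glutamax with 10% FBS and antibiotic/antimycotic at 37 °C, 5% CO2. Seeded 24 h before dosing (SH-SY5Y at 2x10^3 cells/well). Compounds in DMSO serially diluted in medium, final DMSO 1.0%, exposure 48 h. MTT added for 4 h at 37 °C, read A595 minus A655. LD50 from linear regression of dose-log response curves; triplicates, three experiments, mean ± SEM.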

Compound	CC50 at 48 h
O=c1oc(-c2ccccc2)nn1CCCCN1CCC2(CC1)OCc1ccccc12	51 µM

Target: Glutamate NMDA receptor; GRIN1/GRIN2B (Homo sapiens, UniProt Q05586+Q13224)
Sequence (Q13224 whole entry, other chains not shown): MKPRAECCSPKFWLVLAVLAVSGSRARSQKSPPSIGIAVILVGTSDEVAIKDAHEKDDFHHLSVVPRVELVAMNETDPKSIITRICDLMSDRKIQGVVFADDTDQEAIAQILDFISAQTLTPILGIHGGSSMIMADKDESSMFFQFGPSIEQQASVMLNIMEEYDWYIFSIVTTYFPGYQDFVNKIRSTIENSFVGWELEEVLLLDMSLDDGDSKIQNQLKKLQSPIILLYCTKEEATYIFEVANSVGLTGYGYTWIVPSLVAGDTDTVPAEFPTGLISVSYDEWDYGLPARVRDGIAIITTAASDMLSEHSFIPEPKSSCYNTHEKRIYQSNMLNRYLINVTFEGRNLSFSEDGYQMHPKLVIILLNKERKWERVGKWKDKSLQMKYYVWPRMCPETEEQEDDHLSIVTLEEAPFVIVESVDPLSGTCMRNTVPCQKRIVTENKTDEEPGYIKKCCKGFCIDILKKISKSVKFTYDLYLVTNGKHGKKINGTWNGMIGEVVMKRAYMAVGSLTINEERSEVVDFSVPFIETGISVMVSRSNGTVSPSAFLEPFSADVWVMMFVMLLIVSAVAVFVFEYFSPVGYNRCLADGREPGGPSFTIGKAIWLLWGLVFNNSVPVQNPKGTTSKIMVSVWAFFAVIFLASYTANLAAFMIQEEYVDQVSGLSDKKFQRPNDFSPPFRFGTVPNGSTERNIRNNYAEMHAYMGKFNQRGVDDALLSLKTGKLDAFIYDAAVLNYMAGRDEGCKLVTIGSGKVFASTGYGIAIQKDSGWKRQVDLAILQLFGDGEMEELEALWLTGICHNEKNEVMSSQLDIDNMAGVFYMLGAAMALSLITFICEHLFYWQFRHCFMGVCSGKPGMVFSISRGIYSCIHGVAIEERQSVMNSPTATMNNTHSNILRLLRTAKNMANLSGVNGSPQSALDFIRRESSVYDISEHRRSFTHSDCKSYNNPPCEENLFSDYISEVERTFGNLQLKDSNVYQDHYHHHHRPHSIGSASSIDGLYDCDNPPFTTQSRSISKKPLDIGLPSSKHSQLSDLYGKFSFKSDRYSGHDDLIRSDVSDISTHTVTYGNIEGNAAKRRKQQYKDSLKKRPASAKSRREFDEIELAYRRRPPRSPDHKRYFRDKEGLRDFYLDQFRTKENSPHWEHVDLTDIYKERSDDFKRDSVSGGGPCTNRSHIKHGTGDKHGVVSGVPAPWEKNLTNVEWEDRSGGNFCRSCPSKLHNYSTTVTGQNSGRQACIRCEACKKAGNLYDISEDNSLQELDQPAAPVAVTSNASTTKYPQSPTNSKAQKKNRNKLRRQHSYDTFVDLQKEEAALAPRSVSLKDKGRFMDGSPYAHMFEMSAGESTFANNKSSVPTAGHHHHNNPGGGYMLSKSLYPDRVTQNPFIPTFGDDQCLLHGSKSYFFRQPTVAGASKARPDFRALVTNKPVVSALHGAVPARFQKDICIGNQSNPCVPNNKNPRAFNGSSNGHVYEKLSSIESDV
Assay: Displacement of [3H]ifenprodil from GluN1a/GluN2B (unknown origin) expressed in mouse L(tk-) cell membranes after 120 mins by solid scintillation counting method
Conditions: not given
Procedure, shortened: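 Membranes (about 20 μg protein) from mouse L(tk-) cells stably carrying GluN1a/GluN2B, induced with 4 μM dexamethasone and 4 μM ketamine for 24 h. Incubated with 5 nM [3H]ifenprodil in 5 mM TRIS/1 mM EDTA pH 7.5 at 37 °C, 120 min. Non-specific binding defined with 10 μM ifenprodil.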

Compound	Ki
O=c1oc(-c2ccccc2)nn1CCCCN1CCC2(CC1)OCc1ccccc12	0.0082 µM

Test system: not listed separately
Assay: Cytotoxicity against human Hep3B cells assessed as cell viability at 100 uM incubated for 48 hrs by MTT assay relative to control
Type: cell-based, Hep 3B2
Conditions: read-out: Activity
Procedure, shortened: as §1

Compound	viability at 48 h, 100 µM
O=c1oc(-c2ccccc2)nn1CCCCN1CCC2(CC1)OCc1ccccc12	4%

Test system: not listed separately
Assay: Selectivity ratio of Ki for sigma1 receptor in guinea pig brain membranes to Ki for sigma2 receptor in rat liver membranes
Type: cell membranes
Conditions: not given

Compound	Ratio Ki
O=c1oc(-c2ccccc2)nn1CCCCN1CCC2(CC1)OCc1ccccc12	1.2

Test system: not listed separately
Assay: Cytotoxicity against human HeLa cells assessed as cell viability at 50 uM incubated for 48 hrs by MTT assay relative to control
Type: cell-based
Conditions: read-out: Activity
Procedure, shortened: as §1

Compound	viability at 48 h, 50 µM
O=c1oc(-c2ccccc2)nn1CCCCN1CCC2(CC1)OCc1ccccc12	60%

Target: T1, Sigma intracellular receptor 2 (Rattus norvegicus, UniProt Q5U3Y7)
T1 sequence (Q5U3Y7 whole entry): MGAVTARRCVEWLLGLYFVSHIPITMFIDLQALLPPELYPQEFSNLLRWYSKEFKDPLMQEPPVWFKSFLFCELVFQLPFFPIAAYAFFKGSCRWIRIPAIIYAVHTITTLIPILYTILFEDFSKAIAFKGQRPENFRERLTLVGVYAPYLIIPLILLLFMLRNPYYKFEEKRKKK
Assay: Displacement of [3H]-di-o-tolylguanidine from sigma2 receptor in rat liver membranes in the presence of sigma1 receptor ligand (+)-pentazocine incubated for 120 mins by scintillation counting method
Type: cell membranes
Conditions: not given
Procedure, shortened: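 Rat liver membranes (about 100 µg protein) with 3 nM [3H]di-o-tolylguanidine in 50 mM TRIS pH 8.0 containing 500 nM (+)-pentazocine, at rt. Non-specific binding defined with 10 µM unlabeled DTG. Concentrations 10^-5 to 10^-10 M, in duplicate. 120 min, filtration, scintillation counting. Three independent experiments, mean ± SEM.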

Compound	Ki
O=c1oc(-c2ccccc2)nn1CCCCN1CCC2(CC1)OCc1ccccc12	0.016 µM

Test system: not listed separately
Assay: Cytotoxicity against human Hep3B cells assessed as cell viability at 25 uM incubated for 48 hrs by MTT assay relative to control
Type: cell-based, Hep 3B2
Conditions: read-out: Activity
Procedure, shortened: as §1

Compound	viability at 48 h, 25 µM
O=c1oc(-c2ccccc2)nn1CCCCN1CCC2(CC1)OCc1ccccc12	90%

Test system: not listed separately
Assay: Selectivity ratio of Ki for sigma2 receptor in rat liver membranes to Ki for GluN1a/GluN2B (unknown origin) expressed in mouse L(tk-) cell membranes
Type: cell-based
Conditions: not given

Compound	Ratio Ki
O=c1oc(-c2ccccc2)nn1CCCCN1CCC2(CC1)OCc1ccccc12	2

Test system: not listed separately
Assay: Cytotoxicity against human SH-SY5Y cells assessed as decrease in cell viability incubated for 48 hrs by MTT assay
Type: cell-based
Conditions: read-out: LD50
Procedure, shortened: as §2

Compound	CC50 at 48 h
O=c1oc(-c2ccccc2)nn1CCCCN1CCC2(CC1)OCc1ccccc12	53 µM

Test system: not listed separately
Assay: Cytotoxicity against human SH-SY5Y cells assessed as cell viability at 50 uM incubated for 48 hrs by MTT assay (reference value: 100 +/- 12.00%)
Type: cell-based
Conditions: read-out: Activity
Procedure, shortened: as §1

Compound	viability at 48 h, 50 µM
O=c1oc(-c2ccccc2)nn1CCCCN1CCC2(CC1)OCc1ccccc12	50%

Test system: SH-SY5Y
Assay: Neuroprotective activity against H2O2-induced toxicity in human SH-SY5Y cells assessed as cell viability at 25 uM pretreated for 48 hrs followed by H2O2 challenge and measured after 4 hrs by MTT assay (reference value: 18 +/- 2.64%)
Type: functional
Conditions: read-out: Activity

Compound	viability at 25 µM
O=c1oc(-c2ccccc2)nn1CCCCN1CCC2(CC1)OCc1ccccc12	101%

Test system: not listed separately
Assay: Cytotoxicity against human HeLa cells assessed as decrease in cell viability incubated for 48 hrs by MTT assay
Type: cell-based
Conditions: read-out: LD50
Procedure, shortened: as §2

Compound	CC50 at 48 h
O=c1oc(-c2ccccc2)nn1CCCCN1CCC2(CC1)OCc1ccccc12	55 µM
